# Bioassay records deposited in PubChem by several laboratories.
# Only some compounds are listed: those with a hit (about 4% of all), similar ones and a draw of the others.
# HIV Rev-RRE inh – inhibitors of HIV-1 Rev-RRE RNA interaction; 0.79% of 97,000 active; Rev peptide-RRE RNA binding, FRET; inhibition, % at 8 µM; P05866;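 active means inhibition above the screen-wide mean plus 3 SD, cut at about 35% in these data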;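 further: 0% = median DMSO wells and 100% = median Neomycin B control wells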
#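 Assay system: Rev peptide and RRE RNA, both fluorescently labelled; times: 5 min preincubation and 15 min binding, 25 °C; detection: FRET, ex 480 nm, em 540 and 671 nm; read-out basis: % inhibition from 671/540 nm acceptor-to-donor ratio, scaled between controls; benchmarks: DMSO low control, neomycin B high control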
# Smad3 inh – blocks human Smad3 binding to FoxH1 peptide. 0.29% of 88,000 active. inhibition, % at 25 µM. P84022. AID 630. TR-FRET Smad3/Dy647-FoxH1 peptide binding, europium anti-His;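 active means compounds that reduce the energy-transfer binding signal between the protein and its labelled peptide by more than half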;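 further: 0% = Smad3 plus labelled peptide maximal FRET and 100% = peptide-only background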
# ERb coact inh – blocks coactivator binding to human estrogen receptor beta; TR-FRET ER-beta LBD / SRC1-Cy5 peptide binding; receptor agonist-loaded with 1 µM estradiol; inhibition, % at 25.6 µM; 1.3% of 86,000 active; Q92731;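 active means compounds whose percent inhibition of the receptor-coactivator binding signal exceeds about 50% in the single-dose screen, limit read from the data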;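 further: 0% = receptor plus peptide wells without compound and 100% = peptide-only wells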
# FAK inh – blocks human focal adhesion kinase activity; Q05397; biochemical FAK kinase activity assay; inhibition, %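 (tested at 7 µM)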; 0.84% of 97,000 active; AID 727; in the data active means inhibition above about 19%;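 further: 0% = DMSO and 100% = reference compound high control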
# ERa coact pot – ER-alpha (human) coactivator binding potentiation; P03372; TR-FRET ERalpha-LBD/SRC-Cy5 coactivator binding, 2 h; 100 = basal binding, no effect; coactivator binding (% of control), % at 25.6 µM; 1.3% of 86,000 active; AID 639; in the data active means activity above about 200%;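 further: binding measured in presence of low estradiol as agonist stimulus; 0% = peptide alone without receptor and 100% = receptor with peptide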
# Target sequence (P03372 whole entry, looked up, the tested form may be a part): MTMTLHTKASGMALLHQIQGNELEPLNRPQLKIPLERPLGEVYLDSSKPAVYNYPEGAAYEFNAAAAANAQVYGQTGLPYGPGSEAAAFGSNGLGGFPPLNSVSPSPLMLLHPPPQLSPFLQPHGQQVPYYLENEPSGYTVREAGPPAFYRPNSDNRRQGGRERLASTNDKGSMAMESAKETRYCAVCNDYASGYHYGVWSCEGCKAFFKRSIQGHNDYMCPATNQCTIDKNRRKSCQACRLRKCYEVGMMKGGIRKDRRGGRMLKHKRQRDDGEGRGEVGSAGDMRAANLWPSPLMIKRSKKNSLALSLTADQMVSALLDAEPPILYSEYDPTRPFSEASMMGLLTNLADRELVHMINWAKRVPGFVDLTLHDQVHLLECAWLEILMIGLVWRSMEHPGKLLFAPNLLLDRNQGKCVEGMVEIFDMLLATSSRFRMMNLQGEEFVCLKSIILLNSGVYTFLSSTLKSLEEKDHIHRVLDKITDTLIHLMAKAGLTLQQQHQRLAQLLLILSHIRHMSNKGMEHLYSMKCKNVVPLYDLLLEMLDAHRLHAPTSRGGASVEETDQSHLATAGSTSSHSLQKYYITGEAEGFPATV
# ERa coact inh – blocks coactivator binding to human estrogen receptor alpha. P03372. 1.7% of 86,000 active. TR-FRET ER-alpha LBD / SRC-1 peptide, estradiol-bound. inhibition, % at 25.6 µM; in the data active means inhibition above about 50%;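 further: 0% = receptor plus peptide control and 100% = peptide only without receptor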
# Starred values were filed as active, the others as inactive; . = not tested or not shown; [ ] = another dose, or the depositor's remark.
SMILES,HIV Rev-RRE inh,Smad3 inh,ERb coact inh,FAK inh,ERa coact pot,ERa coact inh
COc1cc(-c2nc(-c3cccc(C)c3)no2)cc(OC)c1OC,2.6,-3.9,17.6,0.7,128.7,-6.4
COc1ccc(NC(=O)/C(C#N)=C/c2ccc(Br)o2)cc1,-17.9,.,.,17.0,.,.
Cc1nc2cccc(C(=O)NCc3ccccc3)c2o1,8.5,-9.3,40.0,0.7,76.4,63.6*
CN(C)C(=O)Cn1c(SCC(=O)N2CCCc3ccccc32)nc2ccccc21,1.8,-7.9,-14.0,8.9,828.7*[fluorescence artefact?],21.3
CCC(C)n1cnc2c(c1=O)c1nc3ccccc3nc1n2Cc1ccc2c(c1)OCO2 (stereo not given),-1.8,20.1,11.2,-3.8,122.8,1.8
c1ccc(CSc2nnc(-c3ccco3)n2Cc2ccco2)cc1,4.6,-8.6,0.1,3.8,99.5,-12.6
CCN(CC)c1ccc2cc(C=O)c(=O)oc2c1,140.0*[fluorescence artefact?],-10.1,3.3,-1.5,110.5,-4.2
COCCNS(=O)(=O)c1cc(-c2nn(C)c(=O)c3ccccc23)ccc1C,3.0,2.7,16.3,-3.1,97.8,1.6
Cc1nn(C)c(C)c1NC(=O)CSc1nc(-c2ccccc2Cl)nc2c1cnn2-c1ccccc1,-0.6,-19.4,48.6,-57.8,161.8,73.5*[fluorescence artefact?]
Cc1cccc(NC(=S)N/N=C/c2ccc([N+](=O)[O-])s2)c1,5.5,.,.,-5.2,.,.
Cc1ccc([C@@H](O)c2cnc(C)n2Cc2ccccc2)cc1,.,9.1,.,.,.,.
CNc1ccc(Br)cc(C(=O)/C=C/c2cccc(OC)c2)c1=O,53.0*,1.9,-4.0,6.3,65.9,66.5*[fluorescence artefact?]
O=c1c2c3nc4ccccc4nc3n(-c3cccc(F)c3)c2ncn1Cc1ccc2c(c1)OCO2,.,2.0,61.4*[fluorescence artefact?],.,76.3,81.6*[fluorescence artefact?]
N#Cc1ccc(-c2ccc3c(c2)OCO3)nc1SCC(=O)OCc1ccccc1,4.5,-14.8,-4.7,-2.4,245.9*[fluorescence artefact?],17.3
N#C/C(=C/c1ccc(N2CCCCCC2)o1)c1ccc(F)cc1,73.0*,-6.2,15.2,-2.0,91.3,-6.4
CCOc1ccc2nc(SCC(=O)NC(=O)NCc3ccco3)sc2c1,10.7,-8.8,2.9,2.7,97.0,12.3
CCN(CC)c1ccc2cc(-c3nnc(-c4ccncc4)o3)c(=O)oc2c1,142.7*[fluorescence artefact?],.,.,0.1,.,.
NC(=O)c1c(NC(=O)CN2C(=O)CCC2=O)sc2c1CCCCC2,3.0,.,.,8.4,.,.
Cc1nc2nc(-c3ccc(Cl)cc3)cn2nc1C,12.0,26.6,9.2,1.2,100.7,12.4
Cc1cc(NC(=O)CSc2nc3sc4c(c3c(=O)n2C)CCCC4)no1,7.1,-2.1,48.0,3.7,81.6,65.2*[fluorescence artefact?]
Nc1nc(N)c(CCCCc2ccccc2)c(N)n1,.,-10.6,.,.,.,.
Cc1nc2ccccc2nc1N1CCC(C)CC1,3.2,6.2,25.4,2.0,94.0,0.6
CCOc1ccccc1-c1nc(C(N)=O)c2[nH]c(=O)n(-c3ccc(F)cc3)c2n1,10.1,-3.8,3.7,-9.1,126.2,10.1
C=CCn1c(=O)c(C(=O)Nc2cccnc2)c(O)c2ccccc21,1.4,29.0,20.7,23.0*,131.8,43.3
COc1ccc(/C=N/Nc2ncc(-c3ccccc3)cn2)c(OC)c1,3.7,17.8,26.9,40.4*,422.2*[fluorescence artefact?],38.5
SMILES,HIV Rev-RRE inh,Smad3 inh,ERb coact inh,FAK inh,ERa coact pot,ERa coact inh
Cc1ccc(C2C(C#N)=C(N)SC(N)=C2C#N)cc1,58.5*,9.4,3.1,-3.5,125.2,6.3
CCOC(=O)c1c(Nc2ccc(Cl)cc2)sc(/C=C2\C=Nc3ccccc32)c1O,40.5*,7.8,36.2,1.0,68.0,39.2
NS(=O)(=O)c1ccc(N=Nc2nc3[nH]c(=O)[nH]c(=O)c3[nH]2)cc1,.,3.4,.,.,.,.
Cc1onc(-c2c(F)cccc2Cl)c1C(=O)OCC(=O)NC(c1ccccc1)c1ccccc1,8.2,.,.,0.8,.,.
O=C(CSc1nnc(-c2cccs2)n1-c1cccc(Cl)c1)c1cccc2c1OCCO2,7.4,-13.2,9.4,-3.2,258.6*,11.4
N#C/C(=C/c1ccc(N2CCOCC2)o1)c1ccc(Br)cc1,122.5*[fluorescence artefact?],.,.,2.0,.,.
O=C(O)C1C2C=CC3(CN(Cc4ccco4)C(=O)C13)O2 (stereo not given),5.9,0.9,-1.4,0.1,111.5,97.8*[fluorescence artefact?]
Cc1ccc(C(=O)Nc2nc3ccccc3c(=O)s2)cc1,-3.2,16.5,60.3*,-29.7,191.7,36.1
